# From PubChem BioAssay
# b-catenin transl: modulators of beta-catenin nuclear translocation; HeLa beta-catenin nuclear translocation, immunofluorescence imaging; nuclear translocation activity, % at 5 µM; 190,000 tested, 0.3% active;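 active = nuclear translocation activity above 50% at 5 µM, with a well cell count of 50 or more; inconclusive = wells under 50 cells across six images, flagged as toxic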;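 note: per-cell ratio of nuclear to cytoplasmic median beta-catenin stain intensity; plate controls were DMSO negative control for no effect and GSK-3 inhibitor IX positive control for full effect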
#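 Read-out: Nuclear/cytoplasmic beta-catenin signal ratio, % activation | Assay system: Human HeLa cell line | Times: 24 h compound exposure at 37°C, 5% CO2 | Signal: Fluorescence imaging of beta-catenin antibody stain plus DAPI | Dosing: 5 µM primary, 0.02–20 µM confirmation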
# HSV replic up: HSV replication enhancement; HSV replication augmentation in cells, fold increase; AID 1956; maximum fold increase; 220,000 tested, 0.005% active; in the data active = maximum fold increase above about 1.5; inconclusive = no clear call, values can overlap the other calls; tested in PC3 cells
# MT stabilizer: microtubule stabilizers in HeLa cells. HeLa tubulin immunostaining HCS, 24 h; share of cells brighter than vehicle mean+2SD. 200,000 tested, 0.83% active. % tubulin-high responders, % at 10 µM. AID 2205;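 active = plate Z-score above 3 for both tubulin-high and condensed-nucleus cell shares, with cell loss under 80%, at 10 µM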;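 note: anti alpha tubulin signal scored within the nucleus-defined area of each cell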
# Dynein cargo inh: dynein cargo transport inhibition; 3617.4 mouse cells, GR-EGFP nuclear translocation imaging; test concentration mostly 20 µM; stimulated with dexamethasone, 1 µM; active compounds read low; z-score, hits read low; 220,000 tested, 0.47% active;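 active = plate z-score of nuclear minus cytoplasmic receptor signal below a set negative limit, without overly bright fluorescence or cell loss, cut at about -3.5 in these data, passing the limit was not always enough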;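 note: z-score of nuclear minus cytoplasmic ring GR-EGFP intensity difference per well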
#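 Also added – dexamethasone, 1.0 µM final · Buffer or medium – tet-free, stripped-serum medium · Schedule – induction 48 h, compound 1 h, agonist 30 min · Detection – formaldehyde fixation, Hoechst nuclear stain, 10x automated fluorescence imaging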
# Lmaj promast: inhibitors of Leishmania major promastigote growth; 200,000 tested, 9% active; inhibition, % at 10 µM; Leishmania major promastigotes, resazurin fluorescence viability; in the data active = inhibition above about 50%;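 note: promastigotes grown with compound for 44 hours at 28 °C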
# * hit, by the source's call; i = inactive; ? = inconclusive; . = no result shown. A selection: hits, their analogues and other compounds. The true share with any hit is near 8.9%.
SMILES,b-catenin transl,HSV replic up,MT stabilizer,Dynein cargo inh,Lmaj promast
Cc1ccc(C(C)C)cc1OCCOCCN1CCCC1,.,i,2,3.1,100*
CCC(C)NCC(=O)Nc1cc(S(=O)(=O)N(CC)c2ccccc2)ccc1Cl (centres undefined),0,i,2,-0.61,64*
O=C(CN1CCC(n2nnc3cc(C(F)(F)F)ccc32)CC1)N1CCc2ccccc21,-7,i,3,-0.35,56*
N=c1n(CCN2CCOCC2)c2ccccc2n1Cc1ccccc1Br,-2,i,2,-0.62,95*
O=C(Nc1cccc(-c2csc(Nc3ccc(Cl)cc3)n2)c1)c1cccc(C(F)(F)F)c1,0,i,.,-0.52,.
O=C(NNC1CC(=O)N(c2cccc(Cl)c2)C1=O)c1cccs1 (centres undefined),1,i,1,-0.87,63*
O=C(COc1ccccc1[N+](=O)[O-])N1CCN(S(=O)(=O)c2ccccc2)CC1,-1,i,4,0.098,1
CCOC(=O)c1ccc(S(=O)(=O)N2CCNCC2)cc1,.,i,1,0.25,-6
CC1CCCN(C2=NC(=O)/C(=C/c3cn(-c4ccccc4)nc3-c3cccc(S(=O)(=O)N(C)C)c3)S2)C1 (centres undefined),.,i,3,-0.4,69*
COc1ccccc1/C=C/CN1CCN(Cc2ccc(C)o2)C(CCO)C1 (centres undefined),-1,i,2,-1.3,20
O=C(NCCC1=CCCCC1)C(c1ccccc1)c1ccccc1,-1,i,2,-0.15,23
COc1ccc(/C=N/NC(=O)c2cccc([N+](=O)[O-])c2)cc1OC(=O)c1ccccc1,-4,i,41*,-0.1,0
CC1Oc2ccccc2N(CC(=O)Nc2ccc3c(c2)OCCO3)C1=O (centres undefined),-1,i,4,-0.91,3
N#CC1=C(SCC(=O)c2ccccc2)NC2=C(C(=O)CCC2)C1c1ccco1 (centres undefined),171*,.,34,1.6,17
COc1ccc(-c2nn(-c3ccccc3)cc2/C=N/Nc2cccc(C(=O)O)c2)cc1,0,i,3,-0.42,-3
CCOC(=O)c1sc(NC(=O)C(CC)Sc2nnc3c4ccccc4n(C(C)C)c3n2)nc1C (centres undefined),-6,i,8,-0.26,72*
Fc1ccc(-c2csc(=S)[nH]2)cc1,1,i,2,3.4,93*
C/C(=N\NC(=O)CC#N)c1cc2ccc(O)cc2oc1=O,-2,i,2,0.85,0
O=S(=O)(c1ccc(Cl)cc1)N1c2ccccc2Oc2nc3ccccc3nc21,5,.,24*,-0.34,-3
O=C(Nc1ccc2oc(-c3ccccc3F)nc2c1)c1ncn[nH]1,-5,.,1,-0.29,100*
CN(c1ccc([N+](=O)[O-])cc1/C=N/NC(=O)COc1ccccc1)C1CCCCC1,1,i,2,-0.81,91*
CC1CCC(N2CCN(S(C)(=O)=O)CC2)CC1 (centres undefined),-2,i,6,2.2,89*
CCOC(=O)N1c2ccccc2Sc2ccccc21,1,i,5,1,15
COCCNC(=S)N(CCc1c(C)[nH]c2ccc(C)cc12)Cc1cc(OC)c(OC)c(OC)c1,-5,.,2,2,53*
Cc1ccccc1N=Nc1c(C)[nH]n(-c2ccccc2)c1=O,0,i,2,-0.31,-6
SMILES,b-catenin transl,HSV replic up,MT stabilizer,Dynein cargo inh,Lmaj promast
CCC(C)N1C(=O)CN(C2CCCCCC2)C(=O)C1c1ccccc1F (centres undefined),0,i,3,0.24,19
CC1CN(c2ccc([N+](=O)[O-])c(NCCOc3ccccc3)c2)CCN1 (centres undefined),3,i,1,0.52,100*
COc1ccc(/C=N/NC(=O)c2ccccc2OCc2ccccc2)c(OC)c1,0,i,1,-0.85,11
Cc1cc(C)c(NC(=O)Cc2ccc(-n3cccc3)cc2)c(C)c1,1,i,6,0.79,0
O=C(c1nn2c(C(F)(F)F)cc(-c3ccco3)nc2c1Br)N1CCCc2ccccc21,-1,i,63*,0.24,9
CC(C)Cn1c2c(c(O)c(C(=O)Nn3c(Cc4ccccc4)nc4ccccc4c3=O)c1=O)CCCC2,-2,i,2,-0.025,74*
CCC(C)NC(=O)CN(c1ccc2c(c1)OCO2)S(=O)(=O)c1c(C)n[nH]c1C (centres undefined),.,i,4,-0.86,0
Cc1ccccc1OCCN1CCC(Cc2ccccc2)CC1,-3,i,1,-0.58,82*
CCCN1C(=O)c2ccc(C(=O)Nc3cc(C)on3)cc2C1=O,0,i,2,-0.88,-2
COc1ccc(/C=C/C(=O)c2ccoc2)cc1,.,i,2,-1.2,14
